Reference: ChEMBL document CHEMBL1144035, “Synthesis, cytostatic and anti-HCV activity of 6-(N-substituted aminomethyl)-, 6-(O-substituted hydroxymethyl)- and 6-(S-substituted sulfanylmethyl)purine nucleosides” (Bioorg Med Chem, 2008)
Activity calls are given as the source filed them. The calls are words filed in the database; no cut-off is given here.

How the values were obtained:
[1] = Cytotoxicity against human Huh7 cells after 3 days by MTT method; format: functional; conditions: Huh-7, 72 h
Procedure, shortened: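 Cellular toxicity was read by MTT in Huh-7 cells carrying the con-1 HCV replicon, in duplicate (N = 2).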

HL-60 [2] = assay: Cell cycle arrest in human HL60 cells by accumulation at S phase at 1 umol/L by flow cytometry relative to control; format: functional
Procedure, shortened: (§1)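 HL-60 cells exposed to compound for 72 h at the single concentration in the line; the cell-cycle phase fraction is reported as a change relative to untreated control cells.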

CCRF-CEM [3] = assay: Cytostatic activity in human CCRF-CEM cells assessed as inhibition of cell growth after 72 hrs by XTT assay; format: functional, cell-based
HL-60 [4] = assay: Cell cycle arrest in human HL60 cells by accumulation at G2/M phase at 1 umol/L by flow cytometry relative to control; format: functional; procedure, shortened: as §1
HL-60 [5] = assay: Cytostatic activity in human HL60 cells assessed as inhibition of cell growth after 72 hrs by XTT assay; format: functional, cell-based; conditions: HL-60, 72 h
MT4 = assay: Cytotoxicity against human MT4 cells after 4 days; format: functional; conditions: MT4, 96 h
Procedure, shortened: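 Cellular toxicity was measured in MT-4 cells, N = 2.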

HL-60 [6] = assay: Cell cycle arrest in human HL60 cells by accumulation at G2/M phase at 2.5 umol/L after 72 hrs by flow cytometry; format: functional
HL-60 [7] = assay: Cytostatic activity in human HL60 cells assessed as inhibition of cell growth after 72 hrs; format: functional, cell-based; conditions: HL-60, 72 h
Procedure, shortened: (§2)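 Cultures from ATCC lines: mouse leukaemia L1210 (CCL 219), human promyelocytic leukaemia HL60 (CCL 240) and human T-lymphoblastoid CCRF-CEM (CCL 119). Growth inhibition was estimated from the cell count in a haematological analyzer (haemocytometer).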

HL-60 [8] = assay: Cell cycle arrest in human HL60 cells by accumulation at G1 phase at 1 umol/L after 72 hrs by flow cytometry; format: functional
HL-60 [9] = assay: Cell cycle arrest in human HL60 cells by accumulation at S phase at 2.5 umol/L after 72 hrs by flow cytometry; format: functional
HL-60 [10] = assay: Cell cycle arrest in human HL60 cells by accumulation at G2/M phase at 1 umol/L after 72 hrs by flow cytometry; format: functional
HL-60 [11] = assay: Cell cycle arrest in human HL60 cells by accumulation at G1 phase at 2.5 umol/L after 72 hrs by flow cytometry; format: functional
HL-60 [12] = assay: Cell cycle arrest in human HL60 cells by accumulation at G2/M phase at 5 umol/L after 72 hrs by flow cytometry; format: functional
Hepatitis C virus = assay: Antiviral activity against Hepatitis C virus 1b after 3 days; format: functional, organism-based, Hepacivirus hominis; conditions: genotype 1b, 72 h
HL-60 [13] = assay: Cell cycle arrest in human HL60 cells by accumulation at G1 phase at 5 umol/L after 72 hrs by flow cytometry; format: functional
HeLa = assay: Cytostatic activity in human HeLa S3 cells assessed as inhibition of cell growth after 48 hrs by XTT assay; format: functional, cell-based
HL-60 [14] = assay: Cell cycle arrest in human HL60 cells by depletion of cells at S phase after 72 hrs by flow cytometry; format: functional, cell-based
HL-60 [15] = assay: Cell cycle arrest in human HL60 cells by accumulation at G1 phase at 1 umol/L by flow cytometry relative to control; format: functional; procedure, shortened: as §1
HL-60 [16] = assay: Cell cycle arrest in human HL60 cells by accumulation at G1 phase after 72 hrs by flow cytometry; format: functional, cell-based
HL-60 [17] = assay: Cell cycle arrest in human HL60 cells by accumulation at S phase at 1 umol/L after 72 hrs by flow cytometry; format: functional
CCRF-CEM [18] = assay: Cytostatic activity in human CCRF-CEM cells assessed as inhibition of cell growth after 72 hrs; format: functional, cell-based; procedure, shortened: as §2
HL-60 [19] = assay: Cell cycle arrest in human HL60 cells by accumulation at S phase at 5 umol/L after 72 hrs by flow cytometry; format: functional
L1210 = assay: Cytostatic activity in mouse L1210 cells assessed as inhibition of cell growth after 72 hrs; format: functional, cell-based; procedure, shortened: as §2
HL-60 [20] = assay: Cell cycle arrest in human HL60 cells by accumulation at G1 phase at 3 umol/L by flow cytometry relative to control; format: functional; procedure, shortened: as §1
HL-60 [21] = assay: Cell cycle arrest in human HL60 cells by accumulation at G2/M phase at 3 umol/L by flow cytometry relative to control; format: functional; procedure, shortened: as §1
HL-60 [22] = assay: Cell cycle arrest in human HL60 cells by accumulation at S phase at 3 umol/L by flow cytometry relative to control; format: functional; procedure, shortened: as §1
HL-60 [23] = assay: Cell cycle arrest in human HL60 cells by accumulation at S phase at 22.5 umol/L by flow cytometry relative to control; format: functional; procedure, shortened: as §1
HL-60 [24] = assay: Cell cycle arrest in human HL60 cells by accumulation at G2/M phase at 22.5 umol/L by flow cytometry relative to control; format: functional; procedure, shortened: as §1
HL-60 [25] = assay: Cell cycle arrest in human HL60 cells by accumulation at G1 phase at 22.5 umol/L by flow cytometry relative to control; format: functional; procedure, shortened: as §1

Structure (SMILES)	CC50 [1]	IC50 (CCRF-CEM [3])	IC50 (HL-60 [5])	IC50 (HL-60 [7])	EC50 (Hepatitis C virus)	Activity (HeLa)	Activity (HL-60 [16])	IC50 (CCRF-CEM [18])	Activity (L1210)	further results
[N-]=[N+]=NCc1ncnc2c1ncn2[C@@H]1O[C@H](CO)[C@@H](O)[C@H]1O	> 250 µM	340 nM	0.78 µM	1.88 µM	6 µM	inactive	Active	0.39 µM	–	Activity (HL-60 [2]): 0.63%; Activity (HL-60 [4]): 1.3%; CC50 (MT4): 32 µM; Activity (HL-60 [6]): 8%; Activity (HL-60 [8]): 54%; Activity (HL-60 [9]): 59%; Activity (HL-60 [10]): 10%; Activity (HL-60 [11]): 33%; Activity (HL-60 [12]): 8%; Activity (HL-60 [13]): 24%; Activity (HL-60 [14]): Active; Activity (HL-60 [15]): 1.57%; Activity (HL-60 [17]): 37%; Activity (HL-60 [19]): 69%; IC50 (L1210; L1210, 72 h): 1590 nM
CN(Cc1ncnc2c1ncn2[C@@H]1O[C@H](CO)[C@@H](O)[C@H]1O)c1ccccc1	21 µM	–	3.4 µM	4 µM	21 µM	inactive	–	–	inactive	Activity (HL-60 [20]): 1.12%; Activity (HL-60 [21]): 1.08%; Activity (HL-60 [22]): 0.87%; Activity (CCRF-CEM [18]): inactive
OC[C@H]1O[C@@H](n2cnc3c(CSCc4ccccc4)ncnc32)[C@H](O)[C@@H]1O	> 100 µM	4650 nM	19.2 µM	10.7 µM	> 100 µM	inactive	Active	9.2 µM	inactive	Activity (HL-60 [23]): 0.43%; Activity (HL-60 [24]): 0.88%; Activity (HL-60 [25]): 1.99%
